Measurements taken from ChEMBL document CHEMBL4354800, “Amphiphilic nebramine-based hybrids Rescue legacy antibiotics from intrinsic resistance in multidrug-resistant Gram-negative bacilli” (Eur J Med Chem, 2019).

How the values were obtained:
Pseudomonas aeruginosa [1] = assay: Synergistic antibacterial activity against MDR/XDR Pseudomonas aeruginosa isolate 101885 harboring T83I mutant assessed as fractional inhibitory concentration index in presence of rifampicin incubated for 18 hrs by broth microdilution method; assay type: functional
Summary of the method: (§1)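 Checkerboard synergy assay. Antibiotic and adjuvant in twofold dilutions in Mueller-Hinton broth. Inoculum 5 × 10^5 CFU/mL from a 0.5 McFarland suspension, 18 h at 37 °C, MIC read by turbidity and confirmed at 590 nm. FIC = MIC in combination / MIC alone for each agent, FICI = sum. Interpreted as ≤0.5 synergy, 0.5–4 no interaction, >4 antagonism.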

Pseudomonas aeruginosa [2] = assay: Synergistic antibacterial activity against MDR/XDR Pseudomonas aeruginosa isolate PA260-97103 harboring GyrA T83I mutant assessed as fractional inhibitory concentration index in presence of rifampicin incubated for 18 hrs by broth microdilution method; assay type: functional; summary of the method: as §1
Pseudomonas aeruginosa [3] = assay: Synergistic antibacterial activity against wild type Pseudomonas aeruginosa PAO1 assessed as fractional inhibitory concentration index in presence of minocycline incubated for 18 hrs by broth microdilution method; assay type: functional
Summary of the method: (§2)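 Checkerboard titration of the adjuvant against the antibiotic, run under the CLSI microdilution conditions (MHB, 5 × 10^5 CFU/mL, 18 h, 37 °C). Each agent's FIC is its MIC in combination divided by its MIC alone; FICI is the sum of the two FICs. FICI ≤0.5 was read as synergy, >0.5–4.0 as no interaction, and >4.0 as antagonism.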

Pseudomonas aeruginosa [4] = assay: Antimicrobial activity against MDR/XDR Pseudomonas aeruginosa isolate 101885 harboring GyrA Thr83Ile mutant incubated for 18 hrs by broth microdilution method; assay type: functional; conditions: isolate 101885, 18 h
Summary of the method: (§3)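 Broth microdilution per CLSI: overnight cultures set to 0.5 McFarland in saline, diluted 1:50 in Mueller-Hinton broth to a final 5 × 10^5 CFU/mL, added to 2-fold serial dilutions, incubated 18 h at 37 °C; MIC is the lowest concentration without visible turbidity, confirmed at 590 nm.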

Pseudomonas aeruginosa [5] = assay: Synergistic antibacterial activity against MDR/XDR Pseudomonas aeruginosa isolate 101243 devoid of GyrA T83I mutant assessed as fractional inhibitory concentration index in presence of rifampicin incubated for 18 hrs by broth microdilution method; assay type: functional; summary of the method: as §1
[6] = Retention time of the compound by HPLC analysis; assay type: physicochemical
Pseudomonas aeruginosa [7] = assay: Synergistic antibacterial activity against MDR/XDR Pseudomonas aeruginosa isolate PA260-97103 harboring GyrA T83I mutant assessed as fractional inhibitory concentration index in presence of ciprofloxacin incubated for 18 hrs by broth microdilution method; assay type: functional; summary of the method: as §1
Pseudomonas aeruginosa [8] = assay: Antimicrobial activity against MDR/XDR Pseudomonas aeruginosa isolate PA259-96918 harboring GyrA Thr83Ile mutant incubated for 18 hrs by broth microdilution method; assay type: functional; conditions: isolate PA259-96918, 18 h; summary of the method: as §3
Pseudomonas aeruginosa [9] = assay: Synergistic antibacterial activity against MDR/XDR Pseudomonas aeruginosa isolate PA260-97103 harboring GyrA T83I mutant assessed as fractional inhibitory concentration index in presence of moxifloxacin incubated for 18 hrs by broth microdilution method; assay type: functional; summary of the method: as §1
Pseudomonas aeruginosa [10] = assay: Synergistic antibacterial activity against MDR/XDR Pseudomonas aeruginosa isolate PA259-96918 harboring T83I mutant assessed as fractional inhibitory concentration index in presence of rifampicin incubated for 18 hrs by broth microdilution method; assay type: functional; summary of the method: as §1
Pseudomonas aeruginosa [11] = assay: Synergistic antibacterial activity against MDR/XDR Pseudomonas aeruginosa isolate PA259-96918 harboring GyrA T83I mutant assessed as fractional inhibitory concentration index in presence of moxifloxacin incubated for 18 hrs by broth microdilution method; assay type: functional; summary of the method: as §1
Pseudomonas aeruginosa [12] = assay: Synergistic antibacterial activity against wild type Pseudomonas aeruginosa PAO1 assessed as fractional inhibitory concentration index in presence of rifampicin incubated for 18 hrs by broth microdilution method; assay type: functional; summary of the method: as §1
Pseudomonas aeruginosa [13] = assay: Synergistic antibacterial activity against MDR/XDR Pseudomonas aeruginosa isolate 101243 devoid of GyrA T83I mutant assessed as fractional inhibitory concentration index in presence of moxifloxacin incubated for 18 hrs by broth microdilution method; assay type: functional; summary of the method: as §1
Pseudomonas aeruginosa [14] = assay: Synergistic antibacterial activity against MDR/XDR Pseudomonas aeruginosa isolate PA259-96918 harboring GyrA T83I mutant assessed as fractional inhibitory concentration index in presence of ciprofloxacin incubated for 18 hrs by broth microdilution method; assay type: functional; summary of the method: as §1
Pseudomonas aeruginosa [15] = assay: Synergistic antibacterial activity against MDR/XDR Pseudomonas aeruginosa isolate 91433 devoid of GyrA T83I mutant assessed as fractional inhibitory concentration index in presence of moxifloxacin incubated for 18 hrs by broth microdilution method; assay type: functional; summary of the method: as §1
Pseudomonas aeruginosa [16] = assay: Antimicrobial activity against wild type Pseudomonas aeruginosa PAO1 incubated for 18 hrs by broth microdilution method; assay type: functional; conditions: PAO1, 18 h; summary of the method: as §3
Pseudomonas aeruginosa [17] = assay: Synergistic antibacterial activity against MDR/XDR Pseudomonas aeruginosa isolate 91433 devoid of GyrA T83I mutant assessed as fractional inhibitory concentration index in presence of ciprofloxacin incubated for 18 hrs by broth microdilution method; assay type: functional; summary of the method: as §1
Pseudomonas aeruginosa [18] = assay: Synergistic antibacterial activity against MDR/XDR Pseudomonas aeruginosa isolate 101885 harboring T83I mutant assessed as fractional inhibitory concentration index in presence of minocycline incubated for 18 hrs by broth microdilution method; assay type: functional; summary of the method: as §1
Pseudomonas aeruginosa [19] = assay: Synergistic antibacterial activity against MDR/XDR Pseudomonas aeruginosa isolate PA262-101856 harboring GyrA T83I mutant assessed as fractional inhibitory concentration index in presence of ciprofloxacin incubated for 18 hrs by broth microdilution method; assay type: functional; summary of the method: as §1
Pseudomonas aeruginosa [20] = assay: Synergistic antibacterial activity against MDR/XDR Pseudomonas aeruginosa isolate 100036 harboring GyrA T83I mutant assessed as fractional inhibitory concentration index in presence of moxifloxacin incubated for 18 hrs by broth microdilution method; assay type: functional; summary of the method: as §1
Pseudomonas aeruginosa [21] = assay: Synergistic antibacterial activity against MDR/XDR Pseudomonas aeruginosa isolate PA259-96918 harboring GyrAT83I mutant assessed as fractional inhibitory concentration index in presence of minocycline incubated for 18 hrs by broth microdilution method; assay type: functional; summary of the method: as §1
Pseudomonas aeruginosa [22] = assay: Antimicrobial activity against MDR/XDR Pseudomonas aeruginosa isolate 100036 harboring GyrA Thr83Ile mutant incubated for 18 hrs by broth microdilution method; assay type: functional; conditions: isolate 100036, 18 h; summary of the method: as §3
Klebsiella pneumoniae [23] = assay: Antimicrobial activity against Klebsiella pneumoniae 116381 incubated for 18 hrs by broth dilution method; assay type: functional; conditions: Klebsiella pneumoniae, 116381, 18 h
Summary of the method: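 CLSI broth microdilution. Overnight cultures were adjusted to 0.5 McFarland in saline, diluted 1:50 in Mueller-Hinton broth, and inoculated at a final 5 × 10^5 CFU/mL. Compounds were tested as 2-fold serial dilutions and incubated 18 h at 37 °C. MIC was the lowest concentration with no visible turbidity, confirmed by absorbance at 590 nm.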

Klebsiella pneumoniae [24] = assay: Synergistic antibacterial activity against Klebsiella pneumoniae 116381 assessed as fractional inhibitory concentration index in presence of rifampicin incubated for 18 hrs by broth dilution method; assay type: functional; summary of the method: as §2
Enterobacter cloacae [25] = assay: Synergistic antibacterial activity against Enterobacter cloacae 117029 assessed as fractional inhibitory concentration index in presence of minocycline incubated for 18 hrs by broth dilution method; assay type: functional; summary of the method: as §2
Enterobacter cloacae [26] = assay: Synergistic antibacterial activity against Enterobacter cloacae 117029 assessed as fractional inhibitory concentration index in presence of rifampicin incubated for 18 hrs by broth dilution method; assay type: functional; summary of the method: as §2
HEK293 = assay: Cytotoxicity against HEK293 cells at 50 uM incubated for 48 hrs in presence of 50 uM rifampicin by PrestoBlue dye based fluorescence assay; assay type: cell-based; conditions: human, hek293, 48 h

Row | Structure (SMILES) | fractional inhibitory concentration index (FICI) (Pseudomonas aeruginosa [1]) | fractional inhibitory concentration index (FICI) (Pseudomonas aeruginosa [2]) | fractional inhibitory concentration index (FICI) (Pseudomonas aeruginosa [3]) | MIC (Pseudomonas aeruginosa [4]) [µg/mL] | fractional inhibitory concentration index (FICI) (Pseudomonas aeruginosa [5]) | Retention_time [6] [min] | fractional inhibitory concentration index (FICI) (Pseudomonas aeruginosa [7]) | MIC (Pseudomonas aeruginosa [8]) [µg/mL] | fractional inhibitory concentration index (FICI) (Pseudomonas aeruginosa [9]) | fractional inhibitory concentration index (FICI) (Pseudomonas aeruginosa [10]) | fractional inhibitory concentration index (FICI) (Pseudomonas aeruginosa [11]) | fractional inhibitory concentration index (FICI) (Pseudomonas aeruginosa [12]) | fractional inhibitory concentration index (FICI) (Pseudomonas aeruginosa [13]) | fractional inhibitory concentration index (FICI) (Pseudomonas aeruginosa [14]) | fractional inhibitory concentration index (FICI) (Pseudomonas aeruginosa [15]) | MIC (Pseudomonas aeruginosa [16]) [µg/mL] | fractional inhibitory concentration index (FICI) (Pseudomonas aeruginosa [17]) | fractional inhibitory concentration index (FICI) (Pseudomonas aeruginosa [18]) | fractional inhibitory concentration index (FICI) (Pseudomonas aeruginosa [19]) | fractional inhibitory concentration index (FICI) (Pseudomonas aeruginosa [21]) | other results
1 | Cl.Cl.Cl.Cl.Cl.Cl.NC[C@H]1O[C@H](O[C@H]2[C@H](OCCCCCCCCCCN3CCN(Cc4cccc5ccccc45)CC3)[C@@H](O)[C@H](N)C[C@@H]2N)[C@H](N)C[C@@H]1O | 0.02 | 0.05 | 0.09 | 512 | 0.05 | 12.917 | 0.38 | > 512 | 0.08 | 0.004 - 0.006 | 0.016 - 0.023 | 0.02 | 0.13 | 0.063 - 0.078 | 0.25 | 256 | 0.38 | 0.04 | 0.13 | 0.016 - 0.031 | fractional inhibitory concentration index (FICI) (Pseudomonas aeruginosa [20]): 0.063 - 0.07; MIC (Pseudomonas aeruginosa [22]): > 512 µg/mL
2 | Cl.Cl.Cl.Cl.Cl.NC[C@H]1O[C@H](O[C@H]2[C@H](OCCCCCCCCCCCCN3CCN(c4cc5c(cc4F)c(=O)c(C(=O)O)cn5C4CC4)CC3)[C@@H](O)[C@H](N)C[C@@H]2N)[C@H](N)C[C@@H]1O |  |  | 0.047 |  |  | 14.945 |  | > 128 |  | 0.008 - 0.016 |  | 0.047 |  |  |  | 64 |  |  |  | 0.031 - 0.063 | MIC (Klebsiella pneumoniae [23]): > 128 µg/mL; fractional inhibitory concentration index (FICI) (Klebsiella pneumoniae [24]): <=0.039; fractional inhibitory concentration index (FICI) (Enterobacter cloacae [25]): 0.125; fractional inhibitory concentration index (FICI) (Enterobacter cloacae [26]): 0.023; Activity (HEK293): Non-Toxic
3 | COc1c(N2C[C@@H]3CCCN(CCCCCCCCCCCCO[C@@H]4[C@@H](O)[C@H](N)C[C@H](N)[C@H]4O[C@H]4O[C@H](CN)[C@@H](O)C[C@H]4N)[C@@H]3C2)c(F)cc2c(=O)c(C(=O)O)cn(C3CC3)c12.Cl.Cl.Cl.Cl.Cl | 0.05 | 0.06 | 0.38 | 128 | 0.13 | 14.585 | 0.25 | > 256 | 0.13 | 0.004 - 0.01 | 0.06 - 0.07 | 0.07 | 0.16 | 0.25 - 0.27 | 0.31 | 32 | 0.25 | 0.07 | 0.25 - 0.28 | 0.03 - 0.04 | MIC (Klebsiella pneumoniae [23]): > 256 µg/mL; fractional inhibitory concentration index (FICI) (Klebsiella pneumoniae [24]): 0.002 - 0.006; fractional inhibitory concentration index (FICI) (Enterobacter cloacae [25]): 0.19; fractional inhibitory concentration index (FICI) (Enterobacter cloacae [26]): 0.06; fractional inhibitory concentration index (FICI) (Pseudomonas aeruginosa [20]): 0.08; Activity (HEK293): Non-Toxic; MIC (Pseudomonas aeruginosa [22]): 128 µg/mL
